Sampled rows, rich in hits. Any-hit rate of the full collection: about 2.6%.
5HT1a antag: antagonists of human 5-HT1a serotonin receptor; CHO 5-HT1a Ga15 NFAT-bla reporter, antagonist mode; hit rate 0.68% among 62,000; inhibition, % at 10 µM;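 active means inhibition above the mean of all tested compounds plus 3 SD, cut at about 43% in these data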;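 further: receptor stimulated by 5-CT agonist at 100 nM near EC80; beta-lactamase reporter measured by ratiometric fluorescence of a cleavable substrate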
Target sequence (P08908 whole entry, looked up): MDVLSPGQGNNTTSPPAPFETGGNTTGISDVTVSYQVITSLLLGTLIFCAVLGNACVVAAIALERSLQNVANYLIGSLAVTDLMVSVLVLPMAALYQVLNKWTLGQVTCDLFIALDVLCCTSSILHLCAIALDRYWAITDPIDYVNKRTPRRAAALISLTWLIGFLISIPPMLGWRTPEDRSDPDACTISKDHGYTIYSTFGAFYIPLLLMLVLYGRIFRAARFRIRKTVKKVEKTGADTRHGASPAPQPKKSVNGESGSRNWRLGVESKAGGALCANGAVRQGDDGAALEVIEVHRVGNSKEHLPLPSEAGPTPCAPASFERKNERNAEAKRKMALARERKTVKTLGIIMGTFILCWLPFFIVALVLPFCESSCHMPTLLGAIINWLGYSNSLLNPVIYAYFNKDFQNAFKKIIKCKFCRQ
5HT1a ag: activates the human 5-HT1a serotonin receptor; P08908; CHO 5-HT1a Ga15 NFAT-bla reporter, FRET ratio; 0% basal, 100% maximal reference agonist; activation, % at 10 µM; hit rate 0.56% among 65,000; AID 567;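 active means activation above the screen-wide mean activation plus 3 SD, cut at about 19% in these data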;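 further: 0% = DMSO wells and 100% = 5-CT at EC100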
5HT1E antag: 5-HT1E (human) receptor antagonism | CHO 5-HT1E Ga15 NFAT-bla reporter, FRET, antagonist | AID 571 | hit rate 0.99% among 65,000 | inhibition, % at 6 µM | P28566;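 active means inhibition above a set limit, the mean inhibition across every tested compound plus 3 SD, cut at about 29% in these data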;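 further: signal is the 460 over 535 nm emission ratio of beta-lactamase substrate; 0% = agonist plus DMSO wells and 100% = wells without agonist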
S1P3 ag: activates the human S1P3 receptor. Q99500. activation, % at 4.5 µM. AID 373. S1P3 NFAT-BLA reporter cells, agonism, FRET ratio; relative to 1 µM S1P, basal subtracted. hit rate 0.1% among 60,000;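 active means activation above the screen-wide mean plus 3 SD, cut at about 4.5% in these data, passing the limit was not always enough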
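material = human S1P3 NFAT-BLA reporter CHO cells | schedule = 4 h compound at 37 °C, 2 h substrate at RT | measured by = fluorescent BLA substrate, ex 405 nm, em 460/535 nm ratio | controls = 1 µM S1P reference | replication = primary once, confirmation triplicate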
HTR1E agonist: 5-HT1E (human) receptor agonism | P28566 | CHO 5-HT1E Ga15 NFAT-bla reporter, FRET; 0% DMSO wells, 100% control agonist wells | activation, % at 6 µM | hit rate 0.69% among 65,000;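 active means activation above a set limit, the screen-wide mean activation plus 3 SD, cut at about 8.5% in these data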;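 further: 100% = positive control agonist at 1 µM giving full maximal response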
Starred values were filed as active, the others as inactive; . = no result shown.

SMILES	5HT1a antag	5HT1a ag	5HT1E antag	S1P3 ag	HTR1E agonist
Cc1ccccc1Cn1cc(NC(=O)c2noc3c2CC(C(C)(C)C)CC3)cn1 (stereo not given)	5.8	26.0*	-2.5	-1.2	2.5
O=C(CS(=O)CC(=O)N(CC(=O)NC1CCCC1)C1CCCC1)Nc1ccc(F)cc1 (stereo not given)	-1.3	-1.7	3.5	0.8	1.5
CCCCOc1ccc(C2C3CN(C(=O)OCC)CC=C3C(C#N)=C(N)C2(C#N)C#N)cc1OC (stereo not given)	-4.7	46.1*	-5.8	0.4	1.6
COc1ccc(-c2[nH]c(-c3cccc(OC)c3)nc2SCC(=O)NCc2ccco2)cc1	9.6	0.1	15.8	-0.5	0.4
COc1ccc(CC(=O)Nc2c3c(nn2-c2cccc(C)c2C)CS(=O)C3)cc1 (stereo not given)	0.1	1.4	-0.4	0.8	19.1*
O=C1c2oc3ccc(F)cc3c(=O)c2C(c2cccc(O)c2)N1CCCN1CCOCC1 (stereo not given)	-14.2	0.5	-0.6	-0.3	30.1*
Cc1cc(Oc2ccc(-c3ccccc3)cc2)n2ncnc2n1	46.3*	-2.7	34.1*	0.5	-0.1
c1ccc2c(c1)oc1c(NCCCn3ccnc3)ncnc12	-5.4	-1.1	3.0	0.5	0.5
OC(COCc1ccccc1)CN1CCN(c2ccccc2F)CC1 (stereo not given)	21.6	2.3	5.8	-0.8	0.9
CC1=CC(C)(C)Nc2ccc(OC(=O)CN3C(=O)CCC3=O)cc21	21.3	14.1	18.7	0.6	3.0
N=c1c(C(=O)NCc2ccco2)cc2c(=O)n3ccccc3nc2n1Cc1ccccc1	31.7	10.5	-11.9	2.1	2.7
CCOc1ccc(-c2nnc3n2N=C(c2ccc(OC)cc2)CS3)cc1	14.3	0.1	18.8	.	1.3
CCOC(=O)CS(=O)(=O)c1ccc2ccccc2c1	4.3	1.1	-9.0	.	0.0
COc1ccc(-c2cnnn2-c2ccc(N)cc2)cc1OC	-0.9	-1.2	19.8	-0.4	-1.3
CC1(C)Cc2ccccc2-c2nnc(SCC(=O)N3CCN(c4ccccc4)CC3)n21	-8.2	1.8	6.3	0.1	0.8
COc1ccc(N2C(=O)CC(NCc3cccc(F)c3)C2=O)cc1 (stereo not given)	-28.3	0.2	-8.0	-0.8	-0.3
O=C(CN1C(=O)C2CC=CCC2C1=O)NC1=NCCS1 (stereo not given)	-1.5	-0.1	0.9	1.1	-0.6
Cc1cc(C#N)c(C)n1-c1cc(C(F)(F)F)ccc1N1CCOCC1	42.8*	3.3	11.7	0.6	-0.7
CCN(CC)C(=O)CSc1nc2ccccc2c(=O)n1CC1CCCCC1	.	4.4	36.8*	-7.0	-0.1
Fc1ccc(N2CCN(C(c3cccs3)c3nnnn3CCc3ccccc3)CC2)cc1 (stereo not given)	24.9	2.1	-5.0	0.6	0.8
COc1ccc(C2=Nn3c(nnc3-c3cccnc3)SC2)cc1OC	.	1.3	33.8*	1.9	-0.2
COc1ccccc1N1CCN(Cc2cccc(OC)c2OC)CC1	40.5	-2.2	-0.2	-1.8	3.4
Brc1ccc(C2=Nn3c(nnc3-c3n[nH]c4c3CCC4)SC2)cc1	29.6	-1.1	57.1*	2.0	-0.3
CN(CC1CCCO1)S(=O)(=O)c1ccc(C(=O)Nc2nc3cc4c(cc3s2)OCO4)cc1 (stereo not given)	-8.1	2.6	1.4	-1.5	1.2
Nc1nonc1C(=O)NCCNCc1cc(Br)ccc1OCc1ccc(F)cc1	49.4*	-0.8	10.1	-2.4	-0.3
SMILES	5HT1a antag	5HT1a ag	5HT1E antag	S1P3 ag	HTR1E agonist
COc1ccc(NC(=O)CSc2ccccn2)cc1OC	-10.1	-2.6	-4.7	-0.1	0.5
CCn1c(Cc2ccc(OC)cc2)nnc1SCC(=O)Nc1nc2ccccc2s1	-10.2	1.3	-4.0	-0.4	0.9
Nc1nc2ccc(Oc3ccccc3)cc2s1	15.8	-1.8	4.3	-1.2	-0.8
O=C(CSc1nnc(COc2ccc3c(c2)CCCC3)o1)Nc1ccc(F)cc1	-0.3	-1.2	3.8	-1.0	9.3*
CCOC(=O)CC1=C(C(=O)OCC)C(c2ccc(OC)cc2OC)C(C#N)=C(N)O1 (stereo not given)	6.6	-3.7	5.5	-2.2	-0.7
CCOc1ccccc1N1CCN(Cc2ccc(OC)c(OC)c2)CC1	57.2*	-1.9	-2.6	-1.3	20.1*
COc1cccc(OCC(O)CN2CCOCC2)c1 (stereo not given)	-11.5	0.0	-12.3	0.2	0.6
COc1ccccc1NC(=O)NCc1ccc2c(c1)OCO2	5.7	-0.7	-4.2	0.0	2.3
CCCCCCC(=O)N1CCC(c2nc3c(nnn3Cc3ccccc3Cl)c(=O)[nH]2)CC1	21.6	3.7	-1.6	-0.4	1.2
[O-][N+]1=c2ccc(Nc3ccccc3)cc2=NC12CCCCC2	55.2*	-3.3	30.2*	-1.5	0.3
Cc1cc(C)cc(N(CC(=O)NCc2cccnc2)S(C)(=O)=O)c1	-7.5	-0.1	-0.5	-1.7	16.6*
Nc1nonc1/C(=N/O)N1CCCC1	16.7	130.4*	9.0	0.1	-0.7
O=C(Cn1cc2c(n1)CCCC2)Nc1cc(-c2cccc(Cl)c2)no1	0.1	-0.3	-7.1	0.8	-0.1
Cc1ccc2[nH]c(=O)c(C(c3nnnn3C3CCCC3)N(Cc3cccnc3)Cc3ccco3)cc2c1 (stereo not given)	3.4	98.3*	-1.9	-0.3	2.7
CCOc1cc(N2CCOCC2)c(OCC)cc1NC(=O)c1cc(-c2ccco2)nc2ccccc12	27.1	2.2	50.2*	.	0.2
O=C(O)C1CCCCC1C(=O)NCCc1c[nH]c2ccccc12 (stereo not given)	-6.2	21.6*	14.0	-0.3	98.9*
O=S(=O)(NCCc1csc(-c2cccnc2)n1)c1ccc(Cl)s1	-8.4	-1.1	13.7	-0.6	-1.4
COc1cc(OC)c(OC)cc1CN1CCN(c2ccccc2OC)CC1	46.3*	-1.1	18.6	-1.0	23.4*
CCn1c(COc2ccc3c(c2)OCO3)nnc1SCC(=O)c1ccccc1	-3.8	-0.6	5.8	-0.1	-0.5
CCCCSc1nc(N)c(C#N)c(-c2cccs2)c1C#N	.	3.2	31.9*	-4.2	-0.1
CCCSc1nc(N)c(C#N)c(-c2ccc(C)cc2)c1C#N	-22.7	1.1	1.5	-1.1	-0.4
CN(C)S(=O)(=O)c1cccc(-c2nnc(SCc3ccc4c(c3)OCCO4)o2)c1	-17.2	2.7	-26.4	-0.9	1.7
COc1ccc(C2(O)CCN(C(=O)Cc3cccnc3)CC2)cc1	-12.6	1.5	7.5	.	0.1
COC(=O)c1ccccc1NC(=O)NCc1ccc2c(c1)OCO2	16.6	16.6	30.7*	0.2	-1.0
COc1ccc(-n2cnc3c(cnn3CCC#N)c2=N)cc1	-4.6	-0.3	-5.8	-0.5	0.2
N=c1c(C(=O)NCc2ccco2)cc2c(=O)n3ccccc3nc2n1Cc1ccc(Cl)cc1	12.6	26.8*	-16.5	4.8*	5.4
CCOC(=O)N1CCC(NC(=O)CCc2nc(-c3ccc(C)cc3)no2)CC1	-1.4	-1.3	5.4	-1.6	-0.3

Screening results: PubChem BioAssay, The Scripps Research Institute Molecular Screening Center
